Experimental data: ChEMBL document CHEMBL1146459, “Production of biologically active taxoids by a callus culture of Taxus cuspidata” (2004)

Key:
[1] = system: MKN-28; experiment: Growth inhibition of human MKN28 cells after 48 hrs by SRB assay; type: functional; details: MKN-28, 48 h
[2] = Growth inhibition of human MKN1 cells after 48 hrs by SRB assay; type: functional; details: MKN-1, 48 h
[3] = system: NCI-H226; experiment: Growth inhibition of human NCI-H226 cells after 48 hrs by SRB assay; type: functional; details: NCI-H226, 48 h
[4] = system: SF-539; experiment: Growth inhibition of human SF539 cells after 48 hrs by SRB assay; type: functional; details: SF-539, 48 h
[5] = system: OVCAR-4; experiment: Growth inhibition of human OVCAR4 cells after 48 hrs by SRB assay; type: functional; details: OVCAR-4, 48 h
[6] = Reversal of multidrug resistance in human 2780AD cells assessed as [3H]vincristine accumulation at 0.1 ug/mL after 2 hrs relative to control; type: functional, A2780 ADR
Outline: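 Multidrug-resistant human ovarian cancer 2780AD cells were exposed to taxoids at 0.1, 1 or 10 µg/mL. Radiolabelled vincristine accumulated in the cells was measured as dpm/well, using means of triplicate determinations. Results are expressed as % of vincristine accumulated relative to the control experiment. They were also scored on a seven-level index according to the range of relative accumulation.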

[7] = system: OVCAR-5; experiment: Growth inhibition of human OVCAR5 cells after 48 hrs by SRB assay; type: functional; details: OVCAR-5, 48 h
[8] = system: SK-OV-3; experiment: Growth inhibition of human SKOV3 cells after 48 hrs by SRB assay; type: functional; details: SK-OV-3, 48 h
[9] = system: A549; experiment: Growth inhibition of human A549 cells after 48 hrs by SRB assay; type: functional; details: A549, 48 h
[10] = system: DU-145; experiment: Growth inhibition of human DU145 cells after 48 hrs by SRB assay; type: functional; details: DU-145, 48 h
[11] = system: HCT-15; experiment: Growth inhibition of human HCT15 cells after 48 hrs by SRB assay; type: functional; details: HCT-15, 48 h
[12] = Growth inhibition of human RXF631L cells after 48 hrs by SRB assay; type: functional; details: RXF 631, 48 h
[13] = system: U-251; experiment: Growth inhibition of human U251 cells after 48 hrs by SRB assay; type: functional; details: U-251, 48 h
[14] = Growth inhibition of human HBC4 cells after 48 hrs by SRB assay; type: functional; details: HBC4, 48 h
[15] = system: OVCAR-8; experiment: Growth inhibition of human OVCAR8 cells after 48 hrs by SRB assay; type: functional; details: OVCAR-8, 48 h
[16] = system: PC-3; experiment: Growth inhibition of human PC3 cells after 48 hrs by SRB assay; type: functional; details: PC-3, 48 h
[17] = Growth inhibition of human BSY1 cells after 48 hrs by SRB assay; type: functional; details: BSY-1, 48 h
[18] = system: HT-29; experiment: Growth inhibition of human HT-29 cells after 48 hrs by SRB assay; type: functional; details: HT-29, 48 h
[19] = system: HCT-116; experiment: Growth inhibition of human HCT116 cells after 48 hrs by SRB assay; type: functional; details: HCT-116, 48 h
[20] = system: NCI-H522; experiment: Growth inhibition of human NCI-H522 cells after 48 hrs by SRB assay; type: functional; details: NCI-H522, 48 h
[21] = system: KM12; experiment: Growth inhibition of human KM12 cells after 48 hrs by SRB assay; type: functional; details: KM12, 48 h
[22] = read-out: LC50 (the source's name)
[23] = read-out: pLC50 (the source's name) (converted)

Compound: C=C1[C@@H](OC(C)=O)CC[C@]2(C)[C@@H]1C[C@@H]1C[C@H](OC(C)=O)C(C)=C([C@@H](O)[C@@H]2OC(=O)/C=C/c2ccccc2)C1(C)C
- GI50 ([1]; read-out: GI50): 12 µM
- CC50 [1, 22]: > 100 µM
- TGI ([1]; read-out: TGI): 100 µM
- GI50 ([1]; read-out: pGI50 (converted)): 11.7 µM
- CC50 ([1]; read-out: pLC50 (converted)): > 100 µM
- TGI ([1]; read-out: pTGI (converted)): 100 µM
- GI50 ([2]; read-out: GI50): 93 µM
- TGI ([2]; read-out: TGI): 100 µM
- GI50 ([2]; read-out: pGI50 (converted)): 93.3 µM
- TGI ([2]; read-out: pTGI (converted)): 100 µM
- GI50 ([3]; read-out: GI50): 21 µM
- CC50 [3, 22]: 100 µM
- TGI ([3]; read-out: TGI): 100 µM
- GI50 ([3]; read-out: pGI50 (converted)): 83.2 µM
- CC50 [3, 23]: 100 µM
- TGI ([3]; read-out: pTGI (converted)): 100 µM
- GI50 ([4]; read-out: GI50): > 100 µM
- CC50 [4, 22]: 100 µM
- TGI ([4]; read-out: TGI): 100 µM
- GI50 ([4]; read-out: pGI50 (converted)): > 100 µM
- CC50 [4, 23]: 100 µM
- TGI ([4]; read-out: pTGI (converted)): 100 µM
- GI50 ([5]; read-out: GI50): 22 µM
- CC50 [5, 22]: 100 µM
- TGI ([5]; read-out: TGI): 100 µM
- GI50 ([5]; read-out: pGI50 (converted)): 22.4 µM
- CC50 [5, 23]: 100 µM
- TGI ([5]; read-out: pTGI (converted)): 100 µM
- Activity [6]: 162%
- GI50 ([7]; read-out: GI50): 32 µM
- TGI ([7]; read-out: TGI): 100 µM
- GI50 ([7]; read-out: pGI50 (converted)): 32.4 µM
- TGI ([7]; read-out: pTGI (converted)): 100 µM
- GI50 ([8]; read-out: GI50): > 100 µM
- CC50 [8, 22]: 100 µM
- TGI ([8]; read-out: TGI): 100 µM
- GI50 ([8]; read-out: pGI50 (converted)): > 100 µM
- CC50 [8, 23]: 100 µM
- TGI ([8]; read-out: pTGI (converted)): 100 µM
- GI50 ([9]; read-out: GI50): 9.6 µM
- CC50 [9, 22]: 100 µM
- TGI ([9]; read-out: TGI): 100 µM
- GI50 ([9]; read-out: pGI50 (converted)): 9.55 µM
- CC50 [9, 23]: 100 µM
- TGI ([9]; read-out: pTGI (converted)): 100 µM
- GI50 ([10]; read-out: GI50): > 100 µM
- CC50 [10, 22]: 100 µM
- TGI ([10]; read-out: TGI): 100 µM
- GI50 ([10]; read-out: pGI50 (converted)): > 100 µM
- CC50 [10, 23]: 100 µM
- TGI ([10]; read-out: pTGI (converted)): 100 µM
- GI50 ([11]; read-out: GI50): 29 µM
- CC50 [11, 22]: > 100 µM
- TGI ([11]; read-out: TGI): 100 µM
- GI50 ([11]; read-out: pGI50 (converted)): 28.8 µM
- CC50 ([11]; read-out: pLC50 (converted)): > 100 µM
- TGI ([11]; read-out: pTGI (converted)): 100 µM
- GI50 ([12]; read-out: GI50): > 100 µM
- CC50 [12, 22]: 100 µM
- TGI ([12]; read-out: TGI): 100 µM
- GI50 ([12]; read-out: pGI50 (converted)): > 100 µM
- CC50 [12, 23]: 100 µM
- TGI ([12]; read-out: pTGI (converted)): 100 µM
- GI50 ([13]; read-out: GI50): 71 µM
- CC50 [13, 22]: 100 µM
- TGI ([13]; read-out: TGI): 100 µM
- GI50 ([13]; read-out: pGI50 (converted)): 70.8 µM
- CC50 [13, 23]: 100 µM
- TGI ([13]; read-out: pTGI (converted)): 100 µM
- CC50 [14, 22]: 100 µM
- TGI ([14]; read-out: TGI): 100 µM
- GI50 ([14]; read-out: pGI50 (converted)): > 100 µM
- CC50 [14, 23]: 100 µM
- TGI ([14]; read-out: pTGI (converted)): 100 µM
- GI50 ([15]; read-out: GI50): > 100 µM
- TGI ([15]; read-out: TGI): 100 µM
- GI50 ([15]; read-out: pGI50 (converted)): > 100 µM
- TGI ([15]; read-out: pTGI (converted)): 100 µM
- GI50 ([16]; read-out: GI50): 5.2 µM
- TGI ([16]; read-out: TGI): 100 µM
- GI50 ([16]; read-out: pGI50 (converted)): 5.25 µM
- TGI ([16]; read-out: pTGI (converted)): 100 µM
- GI50 ([17]; read-out: GI50): 6.9 µM
- TGI ([17]; read-out: TGI): 82 µM
- GI50 ([17]; read-out: pGI50 (converted)): 6.92 µM
- TGI ([17]; read-out: pTGI (converted)): 87.1 µM
- GI50 ([18]; read-out: GI50): 43 µM
- CC50 [18, 22]: > 100 µM
- TGI ([18]; read-out: TGI): 100 µM
- GI50 ([18]; read-out: pGI50 (converted)): 41.7 µM
- CC50 ([18]; read-out: pLC50 (converted)): > 100 µM
- TGI ([18]; read-out: pTGI (converted)): 100 µM
- GI50 ([19]; read-out: GI50): 5.6 µM
- CC50 [19, 22]: 100 µM
- TGI ([19]; read-out: TGI): 100 µM
- GI50 ([19]; read-out: pGI50 (converted)): 5.62 µM
- CC50 [19, 23]: 100 µM
- TGI ([19]; read-out: pTGI (converted)): 100 µM
- GI50 ([20]; read-out: GI50): 3.1 µM
- CC50 [20, 22]: 100 µM
- TGI ([20]; read-out: TGI): 81 µM
- GI50 ([20]; read-out: pGI50 (converted)): 3.09 µM
- CC50 [20, 23]: 100 µM
- TGI ([20]; read-out: pTGI (converted)): 100 µM
- GI50 ([21]; read-out: GI50): 6.4 µM
- CC50 [21, 22]: > 100 µM
- TGI ([21]; read-out: TGI): 100 µM
- GI50 ([21]; read-out: pGI50 (converted)): 6.46 µM
- CC50 ([21]; read-out: pLC50 (converted)): > 100 µM
- TGI ([21]; read-out: pTGI (converted)): 100 µM
